Experimental data from ChEMBL document CHEMBL1142457, “Bisphosphonated fluoroquinolone esters as osteotropic prodrugs for the prevention of osteomyelitis” (Bioorg Med Chem, 2008).
In brackets after ≈: the same amount, converted by molar mass. Activity calls are given as the source filed them. The rule behind the calls is not given here.

Columns and labels:
Staphylococcus aureus [1] = test: Antibacterial activity against Staphylococcus aureus ATCC 13709 after 24 hrs by microdilution method; type: functional; details: ATCC 13709, 24 h
In short: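 Broth microdilution MIC per CLSI M7-A7 against S. aureus ATCC 13709.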

Bone = test: Binding affinity to bone assessed as drug level bound to cattle bone meal powder by fluorescence assay; type: tissue-based; set-up: concentration or dose not given beside the values; details: Bos taurus; Bone element
In short: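 Drug or prodrug was suspended with bone meal powder in PBS and held 1 h at 37 °C to bind, then centrifuged. The pellet was washed three times with PBS, and all supernatants were read by fluorescence (ex/em 280/465 nm). Bound fraction was taken as […] prodrug relative to total input.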

[2] = Stability in phosphate buffer saline assessed as amount of parent drug released from cattle bone meal powder over 24 hrs; type: ADME
In short: (§1)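 Washed bone-powder-bound prodrug was resuspended in PBS or 50% (v/v in PBS) human or rat serum and kept 24 h at 37 °C. The supernatant was extracted with 5 volumes of methanol, centrifuged, dried, redissolved in PBS and read by fluorescence. Release was derived from the difference between bound prodrug and regenerated drug. Identity was checked by CLSI MIC.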

Serum [3] = test: Stability in 50% human serum assessed as amount of parent drug released from cattle bone meal powder over 24 hrs; type: ADME, cell-free; in short: as §1
Serum [4] = test: Stability in 50% rat serum assessed as amount of parent drug released from cattle bone meal powder over 24 hrs; type: ADME, cell-free; in short: as §1
Staphylococcus aureus [5] = test: Protective effect against Staphylococcus aureus ATCC 13709-induced bone infection in CD rat at 10 mg/kg, iv administered as single dose
Staphylococcus aureus [6] = test: Protective effect against Staphylococcus aureus ATCC 13709-induced bone infection in CD rat at 10 mg/kg, iv administered as single dose 2 days before bacterial challenge; type: functional, organism-based; set-up: dose 10 mg/kg
In short: (§2)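 Female CD rats (57–70 days, n = 5/group) received a single IV bolus in 0.9% saline before infection. Under isoflurane, tibiae were injected with 0.05 ml 5% sodium morrhuate, then S. aureus ATCC 13709 (ca. 5 × 10⁵ CFU/rat). At 24 h, tibiae were milled and cultured quantitatively. Read-out was log CFU/g bone (mean, SD; detection limit 2 log), compared by Dunnett or Kruskal–Wallis.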

Staphylococcus aureus [7] = test: Protective effect against Staphylococcus aureus ATCC 13709-induced bone infection in CD rat at 15.8 mg/kg, iv administered as single dose 2 days before bacterial challenge; type: functional, organism-based; set-up: dose 15.8 mg/kg; in short: as §2
Staphylococcus aureus [8] = test: Protective effect against Staphylococcus aureus ATCC 13709-induced bone infection in CD rat at 10 mg/kg, iv administered as single dose 24 hrs after bacterial challenge; type: functional, organism-based; set-up: dose 10 mg/kg
Staphylococcus aureus [9] = test: Protective effect against Staphylococcus aureus ATCC 13709-induced bone infection in CD rat at 17.3 mg/kg, iv administered as single dose 2 days before bacterial challenge; type: functional, organism-based; set-up: dose 17.3 mg/kg; in short: as §2

MIC (Staphylococcus aureus [1]) [mg/L] | Activity (Bone) [%] | Activity [2] [%] | Activity (Serum [3]) [%] | Activity (Serum [4]) [%] | SMILES | Activity (Staphylococcus aureus [5]) | Activity (Staphylococcus aureus [6]) | Activity (Staphylococcus aureus [7]) | Activity (Staphylococcus aureus [8]) | Activity (Staphylococcus aureus [9])
> 4 | 99 | 0.3 | 0.5 | 0.4 | COc1c(N2C[C@@H]3CCCN[C@@H]3C2)c(F)cc2c(=O)c(C(=O)SCC(=O)NC(P(=O)(O)O)P(=O)(O)O)cn(C3CC3)c12 | – | – | – | – | –
> 4 | 98.7 | 0.1 | 0.1 | 0.1 | COc1c(N2CCNC(C)C2)c(F)cc2c(=O)c(C(=O)SCCCC(P(=O)(O)O)P(=O)(O)O)cn(C3CC3)c12 (centres undefined) | – | – | – | – | –
> 4 | 98.7 | 1.2 | 1.4 | 1.4 | COc1c(N2C[C@@H]3CCCN[C@@H]3C2)c(F)cc2c(=O)c(C(=O)OCC(=O)NC(P(=O)(O)O)P(=O)(O)O)cn(C3CC3)c12 | – | – | Active | – | –
> 4 | 92.7 | 0.01 | – | – | COc1c(N2C[C@@H]3CCCN[C@@H]3C2)c(F)cc2c(=O)c(C(=O)OCCCCC(P(=O)(O)O)P(=O)(O)O)cn(C3CC3)c12 | – | – | – | – | –
> 4 | 92.8 | 0.2 | 0.4 | 0.4 | COc1c(N2CCNC(C)C2)c(F)cc2c(=O)c(C(=O)OCC(=O)NCCCC[C@@H](NC(=O)COC(=O)c3cn(C4CC4)c4c(OC)c(N5CCNC(C)C5)c(F)cc4c3=O)C(=O)NC(P(=O)(O)O)P(=O)(O)O)cn(C3CC3)c12 (some centres undefined) | – | – | – | – | –
> 4 | 97.2 | 0.6 | 1.2 | 1.3 | COc1c(N2C[C@@H]3CCCN[C@@H]3C2)c(F)cc2c(=O)c(C(=O)OCC(=O)Nc3ccc(CC(P(=O)(O)O)P(=O)(O)O)cc3)cn(C3CC3)c12 | – | – | – | – | –
> 4 | 88.9 | 0.5 | 0.7 | 0.6 | COc1c(N2CCNC(C)C2)c(F)cc2c(=O)c(C(=O)OCC(=O)Nc3ccc(CC(P(=O)(O)O)P(=O)(O)O)cc3)cn(C3CC3)c12 (centres undefined) | – | – | – | – | –
> 4 | 93.8 | – | – | – | COc1c(N2C[C@@H]3CCCN[C@@H]3C2)c(F)cc2c(=O)c(C(=O)OCCCC(P(=O)(O)O)P(=O)(O)O)cn(C3CC3)c12 | – | – | – | – | –
> 4 | 90.4 | 1.1 | 0.6 | 0.9 | COc1c(N2CCNC(C)C2)c(F)cc2c(=O)c(C(=O)OCC(=O)N(C)C(P(=O)(O)O)P(=O)(O)O)cn(C3CC3)c12 (centres undefined) | – | – | – | – | –
> 4 | 79.2 | 0.2 | 0.1 | 0.1 | COc1c(N2CCNC(C)C2)c(F)cc2c(=O)c(C(=O)Oc3ccc(C(P(=O)(O)O)P(=O)(O)O)cc3)cn(C3CC3)c12 (centres undefined) | – | – | – | – | –
> 4 | 97.3 | 0.3 | 0.8 | 0.7 | COc1c(N2C[C@@H]3CCCN[C@@H]3C2)c(F)cc2c(=O)c(C(=O)OCC(=O)N(C)C(P(=O)(O)O)P(=O)(O)O)cn(C3CC3)c12 | – | – | – | – | –
> 4 | 91 | 2.7 | 1.6 | 1.3 | COc1c(N2CCNC(C)C2)c(F)cc2c(=O)c(C(=O)OCC(=O)NC(P(=O)(O)O)P(=O)(O)O)cn(C3CC3)c12 (centres undefined) | – | – | – | – | Active
> 4 | 99.9 | 0.04 | 0.1 | 0.1 | COc1c(N2C[C@@H]3CCCN[C@@H]3C2)c(F)cc2c(=O)c(C(=O)SCCCC(P(=O)(O)O)P(=O)(O)O)cn(C3CC3)c12 | – | – | – | – | –

SMILES | MIC (Staphylococcus aureus [1]) [mg/L] | Activity (Bone) [%] | Activity [2] [%] | Activity (Serum [3]) [%] | Activity (Serum [4]) [%] | Activity (Staphylococcus aureus [5]) | Activity (Staphylococcus aureus [6]) | Activity (Staphylococcus aureus [7]) | Activity (Staphylococcus aureus [8]) | Activity (Staphylococcus aureus [9])
COc1c(N2CCNC(C)C2)c(F)cc2c(=O)c(C(=O)O)cn(C3CC3)c12 (centres undefined) [GATIFLOXACIN] | 0.06 (≈ 0.16 µM) | – | – | – | – | inactive | inactive | – | – | –
COc1c(N2C[C@@H]3CCCN[C@@H]3C2)c(F)cc2c(=O)c(C(=O)O)cn(C3CC3)c12 [MOXIFLOXACIN] | 0.03 (≈ 0.0747 µM) | – | – | – | – | inactive | inactive | – | inactive | –
